Data on 2 molecules can be found in ChEMBL document CHEMBL5150021, “Identification of 5-(Aryl/Heteroaryl)amino-4-quinolones as Potent Membrane-Disrupting Agents to Combat Antibiotic-Resistant Gram-Positive Bacteria” (J Med Chem, 2022).

In brackets after ≈: the same amount, converted by molar mass. Activity calls are given as the source filed them. The rule behind the calls is not given here.

In data set [1] the test system is Erythrocyte. Kind of data set: Hemolytic activity in sheep erythrocytes at 32 ug/ml incubated for 1 hr. Type of data set: toxicity, cell-based, Ovis aries. The settings on record: dose 32 µg/ml. The essentials:
(§1)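 4% sheep erythrocytes mixed 1:1 with twofold serial compound dilutions in PBS, incubated stationary 1 h at 37 °C, then centrifuged at 500g for 5 min. Supernatant A540 is measured and percent hemolysis is calculated relative to DMSO vehicle (0%) and Triton X-100 (100%). Triplicate, mean ± SD.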

Data set [2] relates to Staphylococcus aureus. The data set can be described thus: microbe, parasite or virus in culture. The settings on record: USA300 FPR3757, 24 h.
For data set [3], the system named is Enterococcus faecalis. Kind of data set: Antibacterial activity against Enterococcus faecalis ATCC700802 assessed as inhibition of bacterial growth incubated for 24 hrs by CLSI based method. Type of data set: functional. The essentials: (§2)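 Broth microdilution per CLSI. Equal volume of twofold serial compound dilutions added. Incubated stationary at 37 °C for 24 h. MIC taken as lowest concentration giving complete inhibition of visible growth. Oxacillin control for Gram-positives, ceftriaxone for Gram-negatives.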

A short description of data set [4]: Half life in CD-1 mouse at 0.5 mg/kg, iv administered as single dose and measured for 24 hrs by LC-MS/MS analysis. Type of data set: ADME, organism-based. The settings on record: in vivo. In a few lines: (§3)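 Six-week-old female CD-1 mice (n = 3 per route). Dosing: single 0.5 mg/kg i.v. in 5% DMA/95% (4% Cremophor EL), or 10 mg/kg oral gavage in 5% DMA/60% PEG 300/35% D5W. Tail-vein blood is collected to 24 h into K2EDTA, and plasma is analysed by LC-MS/MS. Parameters come from noncompartmental analysis.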

Data set [5] is described as follows: Protein binding in human plasma at […] incubated for 4 hrs under shaking condition by LC-MS/MS based equilibrium dialysis method. Type of data set: ADME, cell-free. The essentials:
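Rapid equilibrium dialysis (8k MWCO). Compound is spiked into human plasma at 10 μg/mL and dialysed against DPBS pH 7.4 with shaking for 4 h at 37 °C. Matrices are matched, proteins precipitated with methanol containing internal standard, and both chambers quantified by LC-MS/MS against a calibration curve. Percent free and bound are calculated from chamber concentrations.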
For orientation: In equilibrium dialysis only unbound substance equilibrates across the membrane.

The subject of data set [6] is Staphylococcus aureus. The data set can be described thus: Antibacterial activity against methicillin-resistant Staphylococcus aureus N315 assessed as inhibition of bacterial growth incubated for 24 hrs by CLSI based method. Type of data set: functional. In a few lines:
as §2

Data set [7] in a line: AUC (0 to 24 hrs) in CD-1 mouse at 0.5 mg/kg, iv administered as single dose and measured for 24 hrs by LC-MS/MS analysis. Type of data set: ADME, organism-based. Also noted: time 24 hrs, dose 0.5 mg/kg, route iv. The settings on record: in vivo. The essentials: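 Six-week-old female CD-1 mice (20–25 g; n = 3) received one intravenous injection at 0.5 mg/kg in 5% DMA:95% (4% Cremophor EL). […] Plasma was stored at −80 °C and quantified by LC-MS/MS. AUC came from noncompartmental analysis, reported as mean ± SD.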

Data set [8] relates to Cell membrane. Kind of data set: Induction of cell membrane damage in Staphylococcus aureus USA300 assessed as cross-wall-septum formation with reduced splitting at 1 times MIC measured after 10 mins by TEM analysis. Type of data set: subcellular.
Data set [9] deals with Enterobacter cloacae. The data set can be described thus: Antibacterial activity against Enterobacter cloacae ND-21 assessed as inhibition of bacterial growth incubated for 24 hrs by CLSI based method. Type of data set: functional. In a few lines: as §2
The test system of data set [10] is Staphylococcus aureus. Kind of data set: Antibacterial activity against methicillin-resistant Staphylococcus aureus NRS71 assessed as inhibition of bacterial growth incubated for 24 hrs by CLSI based method. Type of data set: functional. In a few lines: as §2
For data set [11], the system named is Staphylococcus aureus. Kind of data set: Antibacterial activity against methicillin resistant Staphylococcus aureus FPR3757 assessed as inhibition of bacterial growth incubated for 24 hrs in presence of 10% mouse serum by CLSI based method. Type of data set: functional. The essentials: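 CLSI broth microdilution against MRSA FPR3757 (USA300) in Mueller–Hinton broth supplemented with 10% serum (fetal bovine or mouse). Inoculum 10⁶ CFU/mL with twofold serial compound dilutions, stationary incubation at 37 °C for 24 h. MIC read as lowest concentration with complete inhibition of visible growth.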

For data set [12], the system named is Vero. Kind of data set: Cytotoxicity against African green monkey Vero cells assessed as increase in LDH release at 30 uM incubated for 24 hrs relative to control. The settings on record: chlorocebus sabaeus. Type of data set: toxicity, cell-based. In a few lines: (§4)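 Confluent Vero cells (maintained in RPMI 1640 + 10% FBS, 37 °C, 5% CO2) exposed to compound at 0.47–30 μM (twofold dilutions) in serum-free medium for 24 h at 37 °C. LDH in supernatant is measured colorimetrically at 490 nm and expressed as percent of 2% detergent positive control.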
(Release of lactate dehydrogenase indicates damage to the cell membrane.)

For data set [13], the system named is Cell membrane. Kind of data set: Induction of cell membrane damage in Staphylococcus aureus USA300 assessed as bulging of the septum at 1 times MIC measured after 1 hrs by TEM analysis. In a few lines: (§5)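 Fixed in glutaraldehyde/paraformaldehyde in cacodylate pH 7.4, post-fixed with osmium tetroxide, stained with uranyl acetate, resin-embedded, thin-sectioned and imaged by TEM.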

Data set [14] in a line: Volume of distribution in CD-1 mouse at 0.5 mg/kg, iv administered as single dose and measured for 24 hrs by LC-MS/MS analysis. Type of data set: ADME, organism-based. The settings on record: in vivo. The essentials: as §3
A short description of data set [15]: Cytotoxicity against sheep erythrocytes assessed as reduction in cell viability. Type of data set: toxicity, cell-based, Ovis aries, Erythrocyte. In a few lines: as §1
Data set [16] concerns Staphylococcus aureus. Kind of data set: Antibacterial activity against methicillin resistant Staphylococcus aureus FPR3757 assessed as inhibition of bacterial growth incubated for 24 hrs by CLSI based method. Type of data set: functional. The settings on record: read-out: MIC100. In a few lines:
(§6)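 It was mixed 1:1 with twofold serial compound dilutions and incubated stationary at 37 °C for 24 h. MIC was the lowest concentration giving complete inhibition of observable growth, with an oxacillin control.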

Data set [17] in a line: Oral bioavailability in CD-1 mouse at 10 mg/kg administered as single dose and measured for 24 hrs by LC-MS/MS analysis. The settings on record: in vivo. Type of data set: ADME, organism-based. The essentials: as §3
The test system of data set [18] is Cell membrane. Kind of data set: Induction of cell membrane damage in Staphylococcus aureus USA300 assessed as mesosome-like membrane inclusions at 1 times MIC measured after 1 hrs by TEM analysis. The essentials:
as §5

In data set [19] the test system is Staphylococcus aureus. The data set can be described thus: Antibacterial activity against methicillin-resistant Staphylococcus aureus MW2 assessed as inhibition of bacterial growth incubated for 24 hrs by CLSI based method. Type of data set: functional. In a few lines:
as §2

In data set [20] the test system is Enterococcus faecalis. The data set can be described thus: Antibacterial activity against Enterococcus faecalis DHMC #1 assessed as inhibition of bacterial growth incubated for 24 hrs by CLSI based method. Type of data set: functional. The essentials:
as §2

Data set [21] can be described thus: Kinetic aqueous solubility of the compound in DPBS at pH 7.4 at 100 ug/ml measured after 6 hrs by LC-MS/MS analysis. The settings on record: buffer, pH 7.4, 6 h, dose 100 µg/ml. Type of data set: physicochemical.
For data set [22], the system named is Cell membrane. The data set can be described thus: Induction of cell membrane damage in Staphylococcus aureus USA300 assessed as membrane wrinkling at 1 times MIC measured after 1 hrs by TEM analysis. In a few lines:
as §5

Data set [23] relates to Enterococcus faecium. Kind of data set: Antibacterial activity against Enterococcus faecium DHMC #1 assessed as inhibition of bacterial growth incubated for 24 hrs by CLSI based method. Type of data set: functional. In a few lines:
as §2

Data set [24] concerns Klebsiella pneumoniae. The data set can be described thus: Antibacterial activity against Klebsiella pneumoniae 7117 assessed as inhibition of bacterial growth incubated for 24 hrs by CLSI based method. Type of data set: functional. In a few lines: as §2
In data set [25] the test system is Staphylococcus aureus. Kind of data set: Antibacterial activity against community-associated methicillin-resistant Staphylococcus aureus USA300 FPR3757 assessed as inhibition of bacterial growth incubated for 24 hrs by CLSI based method. Type of data set: functional. In a few lines: as §6
The subject of data set [26] is Vero. The data set can be described thus: Cytotoxicity against African green monkey Vero cells assessed as increase in LDH release at 0.47 to 30 uM incubated for 24 hrs. Type of data set: toxicity, cell-based. The settings on record: chlorocebus sabaeus, dose 0.47-30 µM. In a few lines: as §4
The subject of data set [27] is Escherichia coli. The data set can be described thus: Antibacterial activity against Escherichia coli DHMC-1 assessed as inhibition of bacterial growth incubated for 24 hrs by CLSI based method. Type of data set: functional. In a few lines:
as §2

For data set [28], the system named is Staphylococcus epidermidis. Kind of data set: Antibacterial activity against Staphylococcus epidermidis NIF104008 assessed as inhibition of bacterial growth incubated for 24 hrs by CLSI based method. Type of data set: functional. In a few lines:
as §2

For data set [29], the system named is Candida albicans. The data set can be described thus: Antifungal activity against Candida albicans SC5314 assessed as inhibition of bacterial growth incubated for 24 hrs by CLSI based method. Type of data set: functional. The essentials: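 Broth microdilution per CLSI. It is mixed 1:1 with twofold serial compound dilutions and incubated stationary at 35 °C for 24 h. MIC is read as the lowest concentration with no observable growth.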

Data set [30] concerns Staphylococcus aureus. The data set can be described thus: Antibacterial activity against methicillin-resistant Staphylococcus aureus COL assessed as inhibition of bacterial growth incubated for 24 hrs by CLSI based method. Type of data set: functional. In a few lines:
as §2

Data set [31] concerns Staphylococcus epidermidis. The data set can be described thus: Antibacterial activity against Staphylococcus epidermidis NIF104003 assessed as inhibition of bacterial growth incubated for 24 hrs by CLSI based method. Type of data set: functional. The essentials:
as §2

The subject of data set [32] is Enterococcus faecium. The data set can be described thus: Antibacterial activity against Enterococcus faecium ATCC19579 assessed as inhibition of bacterial growth incubated for 24 hrs by CLSI based method. Type of data set: functional. The essentials: as §2
Data set [33] is described as follows: Cmax in CD-1 mouse at 10 mg/kg, po administered as single dose and measured for 24 hrs by LC-MS/MS analysis. Type of data set: ADME, organism-based. The settings on record: in vivo. The arrangement: time 24 hrs, dose 10 mg/kg, route po.
Data set [34] can be described thus: AUC (0 to 24 hrs) in CD-1 mouse at 10 mg/kg, po administered as single dose and measured for 24 hrs by LC-MS/MS analysis. Type of data set: ADME, organism-based. The arrangement: time 24 hrs, dose 10 mg/kg, route po. The settings on record: in vivo.
In data set [35] the test system is Staphylococcus aureus. Kind of data set: Antibacterial activity against methicillin resistant Staphylococcus aureus assessed as inhibition of bacterial growth incubated for 15 hrs by CLSI based broth microdilution method. Type of data set: functional. In general terms: Broth dilution looks for growth in wells or tubes with falling amounts of substance.

`O=c1cc(C(F)(F)F)[nH]c2cc(C(F)(F)F)cc(Nc3ccc(C(F)(F)F)cn3)c12`: the results for the Activity entry in data set [1], in data set [12] and in [26] were “Non-Toxic”, 20% and “Non-Toxic”, respectively. In addition, the MBC in [2] was determined as 2 µg/mL (≈ 4.53 µM). Further, the MIC was 2 µg/mL (≈ 4.53 µM) in [3]; less than 0.06 µg/mL in data set [6]; greater than 128 µg/mL in data set [9]; less than 0.06 µg/mL in data set [10]; 4 µg/mL in data set [11]; less than 0.0625 µg/mL in data set [16]. The MIC is less than 0.06 µg/mL in data set [19]; 2 µg/mL (≈ 4.53 µM) in [20]; 2 µg/mL (≈ 4.53 µM) in [23]; greater than 128 µg/mL in data set [24]; 0.0625 µg/mL (≈ 0.142 µM) in data set [25]; greater than 128 µg/mL in data set [27]. The MIC in data set [28] was less than 0.06 µg/mL; in data set [29] it was 256 µg/mL (≈ 580 µM); in data set [30] it was less than 0.06 µg/mL; in data set [31], less than 0.06 µg/mL; in [32] it was less than 0.06 µg/mL. In data set [4], this molecule registered a t1/2 of 1.88 h. The PPB in data set [5] stood at 99.7%. Also, the AUC (usually concentration integrated over time) was found to be 4200 ng·h/mL in [7] and 43300 ng·h/mL in data set [34]. Also, the outcome in data set [8], in [13], in [18] and in data set [22] was Active. Moreover, in [14], the volume of distribution (Vd) (commonly the apparent volume that relates the amount in the body to the concentration in plasma or blood) turned out to be 0.322 L/kg. In addition, the 50% cytotoxic concentration (CC50) (usually the concentration that lowers cell viability or growth by half) in [15] was greater than 32 µg/mL. The molecule also returned a F in [17] of 51.6%. In addition, in data set [21], the Kinetic_solubility came out at 2.4 µg/mL. Moreover, the Cmax (in general, the maximum level reached in the sampled fluid or tissue) in data set [33] worked out at 3100 ng/mL.

Regarding `Oc1cc(C(F)(F)F)nc2c(OC(F)(F)F)cccc12`, the results for the MIC in data set [35] and in data set [16] were 8 µg/mL (≈ 26.9 µM) and 5 µg/mL (≈ 16.8 µM), respectively.
